Experimental data as given in ChEMBL document CHEMBL3244352, “Synthesis and analgesic activity of some spiro[dibenz[b,f]oxepin-10,4'-piperidine] derivatives” (J Med Chem, 1979).

Experiments:
[1] = organism: Mus musculus; experiment: animal or person; format: functional; conditions: CD-1 Charles River, sc
[2] = test system: Mus musculus; experiment: Analgesic activity in CD-1 Charles River mouse at 25 mg/kg, sc measured for 15 to 60 mins by tail flick test relative to control; format: functional; conditions: route subcutaneous
Outline: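 Male CD-1 mice, ten per group, were restrained and given an intense light-beam stimulus, and tail-flick latency was recorded. Two baseline readings were taken. Mice were excluded if their readings differed by more than 1 s or if including them would widen the group spread beyond 3 s. A cutoff was set from the baselines. Drug was given sc (vehicle 10 mL/kg), and mice were tested at 15, 30, 45 and 60 min. Responses beyond the cutoff counted as analgesia, reported as percent.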

[3] = test system: Mus musculus; experiment: Potency index, ratio of propoxyphene ED50 to compound ED50 for inhibition of phenyl-p-benzoquinine-induced writhing in sc dosed CD-1 Charles River mouse; format: functional
Outline: (§1)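 Writhing ED50s came from male CD-1 mice, ten per dose, tested at peak time after sc or po dosing, with four doses plus a vehicle control (water with Tween 80) in randomized order. Writhes were counted for 10 min, beginning 5 min after 0.125% phenyl-p-benzoquinone. ED50 was estimated by linear regression of percent inhibition, and ratios were formed from these ED50s.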

[4] = test system: Mus musculus; experiment: Ratio of ED50 for inhibition of phenyl-p-benzoquinine-induced writhing in po dosed CD-1 Charles River mouse to ED50 for inhibition of phenyl-p-benzoquinine-induced writhing in sc dosed CD-1 Charles River mouse; format: functional
Outline: as §1

[5] = test system: Mus musculus; experiment: Analgesic activity in po dosed CD-1 Charles River mouse assessed as inhibition of phenyl-p-benzoquinine-induced writhing administered 15 to 90 mins prior to phenyl-p-benzoquinine challenge measured after 5 mins; format: functional
[6] = test system: Mus musculus; experiment: Potency index, ratio of propoxyphene ED50 to compound ED50 for inhibition of phenyl-p-benzoquinine-induced writhing in po dosed CD-1 Charles River mouse; format: functional
Outline: as §1

[7] = test system: Mus musculus; experiment: Analgesic activity in sc dosed CD-1 Charles River mouse measured for 15 to 60 mins by tail flick test relative to control; format: functional
[8] = Ratio of ED50 for neurotoxicity in CD-1 Charles River mouse by rotarod test to ED50 for inhibition of phenyl-p-benzoquinine-induced writhing in CD-1 Charles River mouse; format: toxicity, organism-based; conditions: CD-1, mouse, in vivo; read-out: Ratio ED50
[9] = test system: Mus musculus; experiment: Analgesic activity in po dosed CD-1 Charles River mouse measured for 15 to 60 mins by tail flick test relative to control; format: functional
[10] = test system: Mus musculus; experiment: Analgesic activity in CD-1 Charles River mouse assessed as inhibition of phenyl-p-benzoquinine-induced writhing at 25 mg/kg, po administered 15 to 90 mins prior to phenyl-p-benzoquinine challenge measured after 5 mins relative to control; format: functional
Outline: (§2)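 Male CD-1 Charles River mice (18-24 g), five per group, were given the drug 15, 30, 60 and 90 min before an injection of 0.125% phenyl-p-benzoquinone in 5% aqueous ethanol. The vehicle was distilled water with a few drops of Tween 80. Writhes were counted for 10 min, starting 5 min after the injection, with mice held singly in beakers. The read-out was percent inhibition of writhes versus vehicle-treated mice.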

[11] = test system: Mus musculus; experiment: Analgesic activity in CD-1 Charles River mouse assessed as inhibition of phenyl-p-benzoquinine-induced writhing at 25 mg/kg, sc administered 15 to 90 mins prior to phenyl-p-benzoquinine challenge measured after 5 mins relative to control; format: functional; conditions: route subcutaneous
Outline: as §2

[12] = test system: Mus musculus; experiment: Analgesic activity in CD-1 Charles River mouse assessed as inhibition of phenyl-p-benzoquinine-induced writhing at 5 mg/kg, po administered 15 to 90 mins prior to phenyl-p-benzoquinine challenge measured after 5 mins relative to control; format: functional
Outline: as §2

Row | SMILES | ED50 [1] | Activity [2] | inhibition in vivo at 25 mg/kg [11] | also measured
1 | CN1CC[C@]23c4c5ccc(O)c4O[C@H]2[C@@H](O)C=C[C@H]3[C@H]1C5.CN1CC[C@]23c4c5ccc(O)c4O[C@H]2[C@@H](O)C=C[C@H]3[C@H]1C5.O=S(=O)(O)O | 0.36 mg/kg | – | – | –
2 | Br.CN1CCC2(CC1)C(=O)c1ccccc1Oc1ccccc12 | 5.2 mg/kg | 13% | – | –
3 | Br.CN1CCC2(CC1)C(=O)c1cc(F)ccc1Oc1ccccc12 | 1.9 mg/kg | 30% | – | Ratio ED50 [3]: 2; Ratio ED50 [4]: 1; ED50 [5]: 2 mg/kg; Ratio ED50 [6]: 10
4 | Br.CN1CCC2(CC1)C(=O)c1cc(Cl)ccc1Oc1ccccc12 | 3.5 mg/kg | – | – | Ratio ED50 [4]: 1.5; ED50 [7]: 13.2 mg/kg; ED50 [5]: 5.2 mg/kg
5 | Br.O=C1c2ccccc2Oc2ccccc2C12CCNCC2 | 1.7 mg/kg | 60% | – | Ratio ED50 [4]: 4.5; ED50 [5]: 7.5 mg/kg
6 | Cl.O=C1c2cc(F)ccc2Oc2ccccc2C12CCNCC2 | 1.6 mg/kg | 75% | – | selectivity ratio [8]: 17.6; Ratio ED50 [3]: 2; ED50 [9]: 51.4 mg/kg; Ratio ED50 [4]: 1; ED50 [5]: 2.2 mg/kg; Ratio ED50 [6]: 10
7 | Br.O=C1c2cc(Cl)ccc2Oc2ccccc2C12CCNCC2 | 3.7 mg/kg | – | – | Ratio ED50 [4]: 2; ED50 [7]: 12 mg/kg; ED50 [5]: 7.7 mg/kg
8 | Br.O=C1c2ccccc2Oc2ccccc2C12CCN(CC1CC1)CC2 | 6 mg/kg | – | – | inhibition in vivo at 25 mg/kg [10]: 59%
9 | Br.O=C1c2cc(Cl)ccc2Oc2ccccc2C12CCN(CC1CC1)CC2 | – | 0% | 31% | –
10 | Br.O=C1c2ccccc2Oc2ccccc2C12CCN(CCc1ccccc1)CC2 | 21 mg/kg | 40% | – | –
11 | O=C1c2cc(Cl)ccc2Oc2ccccc2C12CCN(CCc1ccccc1)CC2 | – | 0% | 30% | –
12 | Br.C#CCN1CCC2(CC1)C(=O)c1ccccc1Oc1ccccc12 | – | 20% | 57% | –
13 | C#CCN1CCC2(CC1)C(=O)c1cc(Cl)ccc1Oc1ccccc12 | – | 10% | 32% | –
14 | Br.O=C1c2ccccc2Oc2ccccc2C12CCN(CCO)CC2 | 2.8 mg/kg | 40% | – | –
15 | Br.O=C1c2cc(Cl)ccc2Oc2ccccc2C12CCN(CCO)CC2 | 7 mg/kg | 30% | – | –
16 | Br.O=C(CCCN1CCC2(CC1)C(=O)c1ccccc1Oc1ccccc12)c1ccc(F)cc1 | – | 60% | – | inhibition in vivo at 5 mg/kg [12]: 67%
17 | Br.O=C(CCCN1CCC2(CC1)C(=O)c1cc(Cl)ccc1Oc1ccccc12)c1ccc(F)cc1 | – | 20% | 49% | –
18 | Br.O=C1c2ccccc2Oc2ccccc2C12CCN(CCCOc1ccccc1)CC2 | – | 20% | 55% | –
19 | O=C1c2cc(Cl)ccc2Oc2ccccc2C12CCN(CCCOc1ccccc1)CC2 | – | 0% | 54% | –
20 | CC(C)=CCN1CCC2(CC1)C(=O)c1cc(Cl)ccc1Oc1ccccc12 | – | – | 42% | –
21 | Br.C=CCN1CCC2(CC1)C(=O)c1cc(Cl)ccc1Oc1ccccc12 | – | 10% | 37% | –
22 | Br.CCN1CCC2(CC1)C(=O)c1cc(Cl)ccc1Oc1ccccc12 | – | 0% | 67% | –
23 | Br.CCCN1CCC2(CC1)C(=O)c1cc(Cl)ccc1Oc1ccccc12 | – | 10% | 22% | –
24 | CC(C)=CCN1CC[C@]2(C)c3cc(O)ccc3C[C@H]1[C@H]2C [(+)-PENTAZOCINE] | 2.4 mg/kg | – | – | –
25 | CCC(=O)O[C@](Cc1ccccc1)(c1ccccc1)[C@H](C)CN(C)C [PROPOXYPHENE] | 3.9 mg/kg | – | – | Ratio ED50 [4]: 6.3; ED50 [5]: 24.6 mg/kg
